From ChEMBL document CHEMBL3779771, “Chiral Dihydrobenzofuran Acids Show Potent Retinoid X Receptor-Nuclear Receptor Related 1 Protein Dimer Activation” (J Med Chem, 2016) come the findings set out here.

The EC50 is the concentration giving half of the maximal effect. A lower EC50 goes with an effect from little substance.

Molecules are shown by their SMILES. Active and inactive are the calls of the source. The calls are words filed in the database; no cut-off is given here.

In experiment [1] the target is T1, Retinoic acid receptor RXR-alpha (Homo sapiens) (UniProt P19793).
T1 sequence (whole entry): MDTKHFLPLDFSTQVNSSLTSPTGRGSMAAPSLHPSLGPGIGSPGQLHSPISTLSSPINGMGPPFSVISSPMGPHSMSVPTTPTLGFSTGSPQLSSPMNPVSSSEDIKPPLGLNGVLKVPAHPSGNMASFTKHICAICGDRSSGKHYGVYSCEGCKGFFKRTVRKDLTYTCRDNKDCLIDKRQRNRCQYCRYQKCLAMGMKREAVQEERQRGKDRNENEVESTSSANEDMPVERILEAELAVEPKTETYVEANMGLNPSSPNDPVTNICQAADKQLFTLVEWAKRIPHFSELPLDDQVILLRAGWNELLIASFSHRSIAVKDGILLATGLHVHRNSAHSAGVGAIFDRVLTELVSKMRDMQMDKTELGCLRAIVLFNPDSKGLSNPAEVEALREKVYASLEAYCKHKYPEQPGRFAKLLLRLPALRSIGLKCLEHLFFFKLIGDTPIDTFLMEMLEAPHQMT
As to the kind of experiment: Agonist activity at histidine-tagged ligand binding domain of human RXRalpha expressed in Escherichia coli BL21 (DE3) by luciferase reporter gene assay relative to bexarotene. In general terms: In a reporter assay the amount or activity of a reporter protein is the signal.

Experiment [2] concerns the target T2, Nuclear receptor subfamily 4 group A member 2/Retinoic acid receptor RXR-alpha (Homo sapiens, UniProt P19793+P43354). Nature of the experiment: Agonist activity at Renilla luciferase/GFP2-tagged RXRalpha/Nurr1 (unknown origin) expressed in HEK293T cells by BRET2 assay. Format: cell-based, HEK-293T. (Bioluminescence resonance energy transfer reports proximity on the nanometre scale.)

Experiment [3] deals with T1, Retinoic acid receptor RXR-alpha (Homo sapiens). Nature of the experiment: Agonist activity at Renilla luciferase/GFP2-tagged RXRalpha homodimer (unknown origin) expressed in HEK293T cells by BRET2 assay relative to bexarotene. The format is cell-based. To be noted: HEK-293T. The procedure, abridged: (§1)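 BRET2 assay with RXR and Nurr1 receptors tagged with GFP and Renilla luciferase, run in whole cells. Potency is given as pEC50, the negative log of molar EC50. Agonist efficacy is expressed relative to bexarotene, set at 100%. Values are mean ± SD of at least three independent experiments.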

Experiment [4] concerns the target T3, Retinoic acid receptor RXR-alpha (Homo sapiens, UniProt P19793).
T3 sequence (P19793 whole entry): T1 sequence (whole entry)
As to the kind of experiment: (§2) Agonist activity at histidine-tagged ligand binding domain of human RXRalpha expressed in Escherichia coli BL21 (DE3) by luciferase reporter gene assay.

For experiment [5], the target named is T2, Nuclear receptor subfamily 4 group A member 2/Retinoic acid receptor RXR-alpha. Nature of the experiment: Agonist activity at Renilla luciferase/GFP2-tagged RXRalpha/Nurr1 (unknown origin) expressed in HEK293T cells by BRET2 assay relative to bexarotene. Format: cell-based. To be noted: HEK-293T. The procedure, abridged:
as §1

Experiment [6] deals with T1, Retinoic acid receptor RXR-alpha (Homo sapiens). The experiment is described as §2.
The target in experiment [7] is T4, Estrogen receptor (Homo sapiens) (UniProt P03372).
T4 sequence (whole entry): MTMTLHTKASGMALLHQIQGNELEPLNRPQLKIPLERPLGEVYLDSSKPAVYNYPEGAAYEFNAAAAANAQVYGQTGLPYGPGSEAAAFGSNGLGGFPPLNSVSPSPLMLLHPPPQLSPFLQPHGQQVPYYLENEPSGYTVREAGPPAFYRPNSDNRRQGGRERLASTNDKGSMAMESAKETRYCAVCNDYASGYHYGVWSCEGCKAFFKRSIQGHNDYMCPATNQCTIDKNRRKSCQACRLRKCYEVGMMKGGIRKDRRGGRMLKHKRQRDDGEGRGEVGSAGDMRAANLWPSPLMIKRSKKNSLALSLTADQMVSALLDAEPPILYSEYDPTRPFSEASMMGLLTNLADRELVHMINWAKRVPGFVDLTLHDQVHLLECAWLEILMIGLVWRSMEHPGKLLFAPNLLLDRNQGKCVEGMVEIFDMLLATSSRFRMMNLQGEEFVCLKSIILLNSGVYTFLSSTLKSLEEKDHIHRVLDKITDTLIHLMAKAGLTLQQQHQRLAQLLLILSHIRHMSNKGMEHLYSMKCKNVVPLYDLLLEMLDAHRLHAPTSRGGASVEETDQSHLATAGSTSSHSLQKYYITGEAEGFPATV
Nature of the experiment: Activation of estrogen receptor (unknown origin).

Experiment [8] deals with Retinoic acid receptor (Homo sapiens) (UniProt P13631+P10826+P10276). Nature of the experiment: Activation of RAR (unknown origin). Format: protein assay.
Sequence of Retinoic acid receptor (Homo sapiens) (P10276 whole entry, looked up): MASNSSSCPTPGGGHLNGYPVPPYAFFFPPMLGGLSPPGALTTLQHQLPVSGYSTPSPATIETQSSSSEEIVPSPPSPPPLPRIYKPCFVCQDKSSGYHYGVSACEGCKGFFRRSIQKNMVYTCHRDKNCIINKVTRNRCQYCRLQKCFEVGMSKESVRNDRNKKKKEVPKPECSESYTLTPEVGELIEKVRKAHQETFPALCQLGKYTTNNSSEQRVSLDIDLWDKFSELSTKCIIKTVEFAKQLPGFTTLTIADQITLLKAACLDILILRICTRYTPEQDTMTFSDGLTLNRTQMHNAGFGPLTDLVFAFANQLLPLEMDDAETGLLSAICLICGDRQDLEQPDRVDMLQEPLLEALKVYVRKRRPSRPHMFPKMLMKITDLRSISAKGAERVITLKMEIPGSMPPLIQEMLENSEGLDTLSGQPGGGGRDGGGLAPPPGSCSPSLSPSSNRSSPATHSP
Sequence of Retinoic acid receptor (Homo sapiens) (P10826 whole entry, looked up): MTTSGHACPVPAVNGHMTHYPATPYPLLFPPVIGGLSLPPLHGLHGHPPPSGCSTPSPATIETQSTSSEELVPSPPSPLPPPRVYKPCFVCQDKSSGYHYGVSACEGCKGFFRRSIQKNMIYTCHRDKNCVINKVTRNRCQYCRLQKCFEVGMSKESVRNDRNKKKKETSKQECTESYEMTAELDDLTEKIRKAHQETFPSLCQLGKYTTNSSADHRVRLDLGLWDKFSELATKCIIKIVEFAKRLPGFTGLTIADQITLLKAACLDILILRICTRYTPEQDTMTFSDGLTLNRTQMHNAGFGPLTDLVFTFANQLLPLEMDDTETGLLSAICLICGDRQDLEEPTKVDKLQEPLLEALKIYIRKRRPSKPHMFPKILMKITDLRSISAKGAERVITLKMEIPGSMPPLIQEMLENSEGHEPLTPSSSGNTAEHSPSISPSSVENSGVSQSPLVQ
Sequence of Retinoic acid receptor (Homo sapiens) (P13631 whole entry, looked up): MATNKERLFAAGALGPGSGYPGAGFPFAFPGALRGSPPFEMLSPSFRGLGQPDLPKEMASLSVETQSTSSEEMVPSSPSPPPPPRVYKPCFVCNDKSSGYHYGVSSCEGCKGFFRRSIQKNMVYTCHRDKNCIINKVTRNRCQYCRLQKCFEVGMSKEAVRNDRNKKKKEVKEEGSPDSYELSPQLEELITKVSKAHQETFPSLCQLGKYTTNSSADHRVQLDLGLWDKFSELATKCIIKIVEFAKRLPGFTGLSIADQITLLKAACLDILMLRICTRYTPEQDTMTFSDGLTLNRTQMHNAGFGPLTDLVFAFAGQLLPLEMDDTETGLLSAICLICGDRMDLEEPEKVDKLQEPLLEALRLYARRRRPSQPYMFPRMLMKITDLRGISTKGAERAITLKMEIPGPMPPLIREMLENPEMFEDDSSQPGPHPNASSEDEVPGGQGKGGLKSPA
Experiment [9] has as its target T3, Retinoic acid receptor RXR-alpha. As to the kind of experiment: Agonist activity at Renilla luciferase/GFP2-tagged RXRalpha homodimer (unknown origin) expressed in HEK293T cells by BRET2 assay. Format: cell-based, HEK-293T.
For a further experiment, the species on record is Homo sapiens. As to the kind of experiment: Selectivity ratio of EC50 for Renilla luciferase/GFP2-tagged RXRalpha homodimer (unknown origin) to EC50 for Renilla luciferase/GFP2-tagged RXRalpha/Nurr1 (unknown origin).

T2 sequence (P43354 whole entry, one chain of several): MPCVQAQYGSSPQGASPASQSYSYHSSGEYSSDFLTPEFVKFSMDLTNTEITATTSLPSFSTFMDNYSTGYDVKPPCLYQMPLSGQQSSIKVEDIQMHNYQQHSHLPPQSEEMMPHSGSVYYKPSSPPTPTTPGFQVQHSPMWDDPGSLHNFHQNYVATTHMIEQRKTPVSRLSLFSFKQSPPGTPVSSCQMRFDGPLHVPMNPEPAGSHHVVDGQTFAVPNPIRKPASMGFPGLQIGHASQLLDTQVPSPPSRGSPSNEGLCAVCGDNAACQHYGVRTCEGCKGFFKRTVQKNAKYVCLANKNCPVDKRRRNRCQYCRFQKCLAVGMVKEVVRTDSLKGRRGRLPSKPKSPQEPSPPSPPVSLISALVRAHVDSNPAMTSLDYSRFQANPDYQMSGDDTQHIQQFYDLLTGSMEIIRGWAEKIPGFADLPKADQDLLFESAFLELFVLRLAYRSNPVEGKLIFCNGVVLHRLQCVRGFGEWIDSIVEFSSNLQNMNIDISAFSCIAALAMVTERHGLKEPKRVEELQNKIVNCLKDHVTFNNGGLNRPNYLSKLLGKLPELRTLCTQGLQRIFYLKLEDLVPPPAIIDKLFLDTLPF

With `CC1(C)CCC(C)(C)c2cc3c(cc21)O[C@H]1CCC[C@@]31c1ccc(C(=O)O)cc1`, the Efficacy in experiment [1] stood at 59%; in experiment [5] it was 49%. In addition, the EC50 is 501 nM in [2] and 1000 nM in experiment [4]. In [3], the Efficacy entry is “inactive”.
In turn, `CC1(C)CCC(C)(C)c2cc3c(cc21)O[C@H]1CCCC[C@@]31c1ccc(C(=O)O)cc1` gave a concentration for a half-maximal effect (EC50) in [2] greater than 3160 nM. The Efficacy entry in [3] is “inactive”. Besides, the pEC50 result in [6] was “inactive”. This compound also showed an Efficacy in experiment [5] of 92%.
The compound `CC1(C)CCC(C)(C)c2cc3c(cc21)OC1CCCCC31c1ccc(C(=O)O)c(F)c1` (racemic) registered an Efficacy in experiment [1] of 88%. It took 50.1 nM to reach a half-maximal effect in [4] (EC50). The result in experiment [7] and in [8] was inactive.
In the case of `CC1(C)CCC(C)(C)c2cc3c(cc21)O[C@@H]1CCC[C@]31c1ccc(C(=O)O)cc1`, the figures for the Efficacy in experiment [1], in experiment [3] and in experiment [5] were 119%, 85% and 111%, respectively. The EC50 was 12.6 nM in experiment [2], 25.1 nM in experiment [9] and 6.31 nM in experiment [4]. Further, in the experiment listed under Homo sapiens, the Ratio EC50 is 3.
Compound `CC1(C)CCC(C)(C)c2cc3c(cc21)OC1CCCC31c1ccc(C(=O)O)cc1` (racemic) had an Efficacy in experiment [1] of 65%. The compound also gave a concentration giving a half-maximal response (EC50) in experiment [4] of 25.1 nM. The outcome in experiment [7] and in [8] was inactive.
The compound `CC1(C)CCC(C)(C)c2cc3c(cc21)O[C@H]1CCCCC[C@@]31c1ccc(C(=O)O)cc1` (racemic) gave an Efficacy in experiment [1] of 47%. This compound also had an EC50 in experiment [4] of 126 nM. In addition, the outcome in experiment [7] and in experiment [8] was inactive.
As for `CC1(C)CCC(C)(C)c2cc3c(cc21)OC1CCCCC31c1ccc(O)cc1` (racemic), in experiment [6], the pEC50 result was “inactive”.
`CC1(C)CCC(C)(C)c2cc3c(cc21)O[C@H]1CCCCC[C@]31c1ccc(C(=O)O)cc1` (racemic): the pEC50 entry in experiment [6] is “inactive”.
As to `CC1(C)CCC(C)(C)c2cc3c(cc21)O[C@@H]1CCCC[C@]31c1ccc(C(=O)O)cc1`, the values for the Efficacy in [1], in experiment [3] and in experiment [5] were 94%, 80% and 96%, respectively. Moreover, the EC50 was 12.6 nM in experiment [2], 15.8 nM in [9] and 20 nM in experiment [4].
For `CC1(C)CCC(C)(C)c2cc3c(cc21)OC1CCCCC31c1ccc(C(=O)O)cc1` (racemic), the Efficacy in experiment [1] turned out to be 96%. Further, the midpoint of the response in [4], the EC50, lay at 50.1 nM. The outcome in experiment [7] and in [8] was inactive.
